One data set relates to 16-member kinase panel. Description: Eurofins custom enzymatic kinase panel, count of kinases inhibited. Format: biochemical. Conditions: 16-member Eurofins panel, 1 μM. The method in brief: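 Radiometric kinase assays were run with ATP at Km. Each test compound was tested at a single concentration of 1 μM, in duplicate, against each panel kinase, with results as percent of control. The count is the number of kinases at ≤ 10 PoC, i.e. inhibited ≥ 90%.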

Data set [1] relates to 403 wild-type (WT) human kinases. Description: DiscoverX scanMAX kinome-wide selectivity screen. The note with it: 403 WT human kinases; for no. kinases with PoC < 10: DiscoverX scanMAX, 1 μM; for S10 (1 μM): Percentage of screened kinases with PoC values < 10 at 1 μM. The format is binding.
A further data set can be described thus: PAMPA permeability. Conditions: PBS pH 7.4, 5 h incubation. Format: in vitro ADME. Summed up:
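DMSO stocks of test compound were diluted in PBS pH 7.4 and added to the donor side of a precoated PAMPA plate, with PBS pH 7.4 as acceptor, for 5 h. Both compartments were quantified by chemiluminescent nitrogen detection against a calibration curve, with background nitrogen corrected. Effective permeability was calculated from donor and acceptor concentrations, using measured rather than assumed solubility.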

The next data set addresses T1, TBK1 (NLuc-TBK1) (Homo sapiens, UniProt Q9UHD2).
T1 sequence (Q9UHD2 1-729): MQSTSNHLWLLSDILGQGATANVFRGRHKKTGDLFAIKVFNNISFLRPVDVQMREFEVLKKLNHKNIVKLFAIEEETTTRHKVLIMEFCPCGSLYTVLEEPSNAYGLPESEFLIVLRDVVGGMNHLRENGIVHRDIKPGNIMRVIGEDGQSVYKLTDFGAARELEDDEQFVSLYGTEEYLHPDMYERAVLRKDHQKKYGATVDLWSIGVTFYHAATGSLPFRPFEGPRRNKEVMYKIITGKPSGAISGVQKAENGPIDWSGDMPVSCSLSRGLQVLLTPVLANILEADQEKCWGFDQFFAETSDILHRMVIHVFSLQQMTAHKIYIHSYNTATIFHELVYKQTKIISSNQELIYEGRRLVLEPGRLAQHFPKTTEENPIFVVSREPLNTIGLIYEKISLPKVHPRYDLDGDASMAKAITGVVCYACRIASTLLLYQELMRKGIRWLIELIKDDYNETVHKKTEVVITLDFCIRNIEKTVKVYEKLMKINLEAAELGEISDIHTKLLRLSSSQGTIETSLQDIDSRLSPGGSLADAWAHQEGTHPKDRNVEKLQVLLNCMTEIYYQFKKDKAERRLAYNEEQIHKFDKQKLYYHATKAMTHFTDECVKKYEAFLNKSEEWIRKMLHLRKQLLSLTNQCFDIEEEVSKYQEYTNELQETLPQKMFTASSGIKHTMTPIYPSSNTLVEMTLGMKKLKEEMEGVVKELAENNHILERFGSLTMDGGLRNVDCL
Description: NanoBRET cellular target engagement assay. The format is cell-based. The note with it: HEK293, 0.5 μM tracer K-5; n = 1 where no error, SEM n = 3. The method in brief:
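HEK293 cells were grown in DMEM with 10% FBS at 37 °C under 5% CO2, passaged every 72 h with trypsin and kept below confluency. Cells expressed NanoLuc fusions (DRAK1-NLuc or NLuc-TBK1). Dose–response was run per the manufacturer's protocol, with 0.5 μM tracer K-9 for DRAK1 and 0.5 μM tracer K-5 for TBK1. SEM was reported where assays were repeated.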

The target of a further data set is T2, DRAK1 (DRAK1-NLuc) (Homo sapiens, UniProt Q9UEE5).
T2 sequence (Q9UEE5 1-414): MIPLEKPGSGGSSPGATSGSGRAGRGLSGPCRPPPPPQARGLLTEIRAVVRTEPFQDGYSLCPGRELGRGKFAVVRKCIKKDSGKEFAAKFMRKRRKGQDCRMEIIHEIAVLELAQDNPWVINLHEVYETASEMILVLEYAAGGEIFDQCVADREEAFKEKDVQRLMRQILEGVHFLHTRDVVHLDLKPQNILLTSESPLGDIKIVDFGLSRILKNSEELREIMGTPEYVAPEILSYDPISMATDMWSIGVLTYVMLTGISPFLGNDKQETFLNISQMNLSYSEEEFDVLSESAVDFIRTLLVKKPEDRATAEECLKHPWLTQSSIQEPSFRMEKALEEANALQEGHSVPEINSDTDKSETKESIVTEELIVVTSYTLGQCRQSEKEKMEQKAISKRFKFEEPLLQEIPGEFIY
The data set can be described thus: NanoBRET cellular target engagement assay. Format: cell-based. Conditions: HEK293, 0.5 μM tracer K-9; n = 1 where no error, SEM n = 3.

Another data set addresses T3, MARK4 (NLuc-MARK4) (Homo sapiens, UniProt Q96L34).
T3 sequence (Q96L34 1-752): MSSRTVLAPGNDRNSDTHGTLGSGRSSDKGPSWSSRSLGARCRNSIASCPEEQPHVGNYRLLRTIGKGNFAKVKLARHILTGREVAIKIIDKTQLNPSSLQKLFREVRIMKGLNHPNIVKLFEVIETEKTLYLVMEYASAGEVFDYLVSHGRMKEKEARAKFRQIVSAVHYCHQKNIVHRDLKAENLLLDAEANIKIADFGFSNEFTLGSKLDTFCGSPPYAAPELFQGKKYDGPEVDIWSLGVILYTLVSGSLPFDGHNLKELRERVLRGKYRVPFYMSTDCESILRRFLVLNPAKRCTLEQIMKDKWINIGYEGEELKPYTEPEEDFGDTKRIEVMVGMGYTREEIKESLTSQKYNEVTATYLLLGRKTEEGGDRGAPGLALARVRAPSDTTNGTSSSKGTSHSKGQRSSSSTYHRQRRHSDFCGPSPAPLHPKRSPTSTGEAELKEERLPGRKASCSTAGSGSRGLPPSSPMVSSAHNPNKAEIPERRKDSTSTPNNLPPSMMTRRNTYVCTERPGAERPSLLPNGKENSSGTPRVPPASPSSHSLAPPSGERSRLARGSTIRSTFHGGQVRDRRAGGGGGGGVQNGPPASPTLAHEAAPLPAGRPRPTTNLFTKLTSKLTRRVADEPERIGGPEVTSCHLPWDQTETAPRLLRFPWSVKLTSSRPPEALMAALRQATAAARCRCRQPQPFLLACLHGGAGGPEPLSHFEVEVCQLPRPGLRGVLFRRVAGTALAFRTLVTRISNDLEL
The data set can be described thus: NanoBRET cellular target engagement assay. The note with it: HEK293, 0.5 μM tracer K-5; n = 1 where no error, SEM n = 2. Format: cell-based.

The values below come from PMC8802302 (Journal of Medicinal Chemistry, 2021).

Consider `NS(=O)(=O)c1ccc(CNc2nc(Nc3cccc(NC(=O)N4CCCC4)c3)ncc2C2CC2)cc1` [Compound 21, N-(3-((5-Cyclopropyl-4-((4-sulfamoylbenzyl)amino)pyrimidin-2-yl)amino)phenyl)pyrrolidine-1-carboxamide], for which the “no. kinases ≤ 10 PoC in enzyme panel” value in the data set on 16-member kinase panel came out at 1. For the same compound, the “no. kinases with PoC < 10” value in data set [1] worked out at 1.

Take `c1cc(CN2CCOCC2)cc(Nc2nccc(NCCc3cnc[nH]3)n2)c1` [Compound 20, N^4-(2-(1H-Imidazol-5-yl)ethyl)-N^2-(3-(morpholinomethyl)phenyl)pyrimidine-2,4-diamine]: the “no. kinases ≤ 10 PoC in enzyme panel” value with 16-member kinase panel stood at 1. In addition, in data set [1], the “no. kinases with PoC < 10” value is on record as 9 and the “S10 (1 μM)” value stood at 0.022.

`NS(=O)(=O)c1ccc(CNc2nc(Nc3cccc(CN4CCOCC4)c3)ncc2C2CC2)cc1` [Compound 11, 4-(((5-Cyclopropyl-2-((3-(morpholinomethyl)phenyl)amino)pyrimidin-4-yl)amino)methyl)-benzenesulfonamide]: the “no. kinases ≤ 10 PoC in enzyme panel” value in the data set with 16-member kinase panel is 1. In data set [1], the “no. kinases with PoC < 10” value stood at 3 and the “S10 (1 μM)” value is given as 0.007. Further, in “PAMPA permeability”, the “Pe (permeability coefficient, PAMPA)” value was “low permeability”.

On to `Cc1nn(CC(F)(F)F)cc1Nc1ncc(Br)c(NCc2ccc(S(N)(=O)=O)cc2)n1` [GSK8612, 4-(((5-Bromo-2-((3-methyl-1-(2,2,2-trifluoroethyl)-1H-pyrazol-4-yl)amino)pyrimidin-4-yl)-amino)methyl)benzenesulfonamide, reference compound], for which, in the data set with 16-member kinase panel, the “no. kinases ≤ 10 PoC in enzyme panel” value worked out at 1. Further, on TBK1 (NLuc-TBK1), the “TBK1 NanoBRET IC50” value was “submicromolar”. Besides, in data set [1], the “no. kinases with PoC < 10” value turned out to be 8. Besides, the “Pe (permeability coefficient, PAMPA)” value in “PAMPA permeability” was “below the limit of quantitation”.

For the compound `Cc1nn(CC(F)(F)F)cc1Nc1ncc(Br)c(NCCCNC(=O)C2CCC2)n1` [Compound 7, N-(3-((5-Bromo-2-((3-methyl-1-(2,2,2-trifluoroethyl)-1H-pyrazol-4-yl)amino)pyrimidin-4-yl)amino)propyl)cyclobutanecarboxamide], the “no. kinases ≤ 10 PoC in enzyme panel” value in the data set with 16-member kinase panel was 7. Besides, the “TBK1 NanoBRET IC50” value at TBK1 (NLuc-TBK1) is given as “submicromolar”. Further, in data set [1], the “no. kinases with PoC < 10” value stood at 62 and the “S10 (1 μM)” value is recorded as 0.154. Besides, the “DRAK1 NanoBRET IC50” value on DRAK1 (DRAK1-NLuc) is listed as “submicromolar”.

`O=C(Nc1cccc(Nc2ncc(Br)c(NCCc3cnc[nH]3)n2)c1)N1CCCC1` [BX-912, reference compound]: the “no. kinases ≤ 10 PoC in enzyme panel” value in the data set with 16-member kinase panel is 14. In addition, in the data set “PAMPA permeability”, the “Pe (permeability coefficient, PAMPA)” value is recorded as “low permeability”.

In the case of `NS(=O)(=O)c1ccc(CNc2nc(Nc3cccc(CN4CCOCC4)c3)ncc2Br)cc1` [Compound 6, 4-(((5-Bromo-2-((3-(morpholinomethyl)phenyl)amino)pyrimidin-4-yl)amino)methyl)benzenesulfonamide], the “no. kinases ≤ 10 PoC in enzyme panel” value with 16-member kinase panel worked out at 4. The “no. kinases with PoC < 10” value in data set [1] amounted to 19. Besides, the “Pe (permeability coefficient, PAMPA)” value in the data set “PAMPA permeability” is “below the limit of quantitation”.

As to `Cc1nn(CC(F)(F)F)cc1Nc1nccc(NCc2ccc(S(N)(=O)=O)cc2)n1` [Compound 12, 4-(((2-((3-Methyl-1-(2,2,2-trifluoroethyl)-1H-pyrazol-4-yl)amino)pyrimidin-4-yl)amino)methyl)benzenesulfonamide], the “no. kinases ≤ 10 PoC in enzyme panel” value in the data set on 16-member kinase panel is 0. Moreover, the “no. kinases with PoC < 10” value in data set [1] was determined as 1. Further, the “Pe (permeability coefficient, PAMPA)” value in “PAMPA permeability” is on record as “below the limit of quantitation”.

Take `O=C(NCCCNc1nc(Nc2cccc(CN3CCOCC3)c2)ncc1C1CC1)C1CCC1` [MRT67307, reference compound]: the “no. kinases ≤ 10 PoC in enzyme panel” value in the data set on 16-member kinase panel amounted to 12. On DRAK1 (DRAK1-NLuc), the “DRAK1 NanoBRET IC50” value is listed as “submicromolar”.

As for `Cc1nn(CC(F)(F)F)cc1Nc1ncc(Br)c(NCCc2cnc[nH]2)n1` [Compound 10, N^4-(2-(1H-Imidazol-5-yl)ethyl)-5-bromo-N^2-(3-methyl-1-(2,2,2-trifluoroethyl)-1H-pyrazol-4-yl)pyrimidine-2,4-diamine], the “no. kinases ≤ 10 PoC in enzyme panel” value in the data set with 16-member kinase panel worked out at 0. For the same compound, in data set [1], the “no. kinases with PoC < 10” value turned out to be 28 and the “S10 (1 μM)” value amounted to 0.069.

Turning to `c1cc(CN2CCOCC2)cc(Nc2ncc(C3CC3)c(NCCc3c[nH]cn3)n2)c1` [Compound 14, N^4-(2-(1H-Imidazol-4-yl)ethyl)-5-cyclopropyl-N^2-(3-(morpholinomethyl)phenyl)pyrimidine-2,4-diamine], the “no. kinases ≤ 10 PoC in enzyme panel” value in the data set on 16-member kinase panel is listed as 6. Also, in data set [1], the “no. kinases with PoC < 10” value is recorded as 27 and the “S10 (1 μM)” value amounted to 0.067. Further, the “Pe (permeability coefficient, PAMPA)” value in the data set “PAMPA permeability” is recorded as “low permeability”. For the same compound, on MARK4 (NLuc-MARK4), the “MARK4 NanoBRET IC50” value is listed as “submicromolar”.

In the case of `Cc1nn(CC(F)(F)F)cc1Nc1nccc(NCCCNC(=O)C2CCC2)n1` [Compound 8, N-(3-((2-((3-Methyl-1-(2,2,2-trifluoroethyl)-1H-pyrazol-4-yl)amino)pyrimidin-4-yl)amino)-propyl)cyclobutanecarboxamide], the “no. kinases ≤ 10 PoC in enzyme panel” value in the data set on 16-member kinase panel is listed as 0. Moreover, the “no. kinases with PoC < 10” value in data set [1] is on record as 1.

Turning to `CN1CCc2cc(Nc3ncc(C4CC4)c(NCCCNC(=O)C4CCC4)n3)ccc2C1` [MRT68921, reference compound], in the data set with 16-member kinase panel, the “no. kinases ≤ 10 PoC in enzyme panel” value was 13.

Regarding `O=C(NCCCNc1nc(Nc2cccc(NC(=O)N3CCCC3)c2)ncc1C1CC1)C1CCC1` [Compound 22, N-(3-((4-((3-(Cyclobutanecarboxamido)propyl)amino)-5-cyclopropylpyrimidin-2-yl)amino)-phenyl)pyrrolidine-1-carboxamide], the “no. kinases ≤ 10 PoC in enzyme panel” value in the data set with 16-member kinase panel was 9. Further, in data set [1], the “no. kinases with PoC < 10” value was 30 and the “S10 (1 μM)” value is 0.074. In addition, at DRAK1 (DRAK1-NLuc), the “DRAK1 NanoBRET IC50” value is reported as “submicromolar”. The “Pe (permeability coefficient, PAMPA)” value in the data set “PAMPA permeability” is listed as “low permeability”. Moreover, at MARK4 (NLuc-MARK4), the “MARK4 NanoBRET IC50” value is “submicromolar”.
